Source: ChEMBL document CHEMBL1126794, “2-(Quinuclidin-3-yl)pyrido[4,3-b]indol-1-ones and isoquinolin-1-ones. Potent conformationally restricted 5-HT3 receptor antagonists” (J Med Chem, 1993)

How the values were obtained:
[1] = target: T1, Serotonin 3 (5-HT3) receptor (Rattus norvegicus, UniProt P35563+Q9JJ16); experiment: Binding affinity against 5-hydroxytryptamine 3 (5-HT3) receptor in rat brain cortical membranes using radioligand [3H]quipazine; format: cell membranes
T1 sequence (P35563 whole entry): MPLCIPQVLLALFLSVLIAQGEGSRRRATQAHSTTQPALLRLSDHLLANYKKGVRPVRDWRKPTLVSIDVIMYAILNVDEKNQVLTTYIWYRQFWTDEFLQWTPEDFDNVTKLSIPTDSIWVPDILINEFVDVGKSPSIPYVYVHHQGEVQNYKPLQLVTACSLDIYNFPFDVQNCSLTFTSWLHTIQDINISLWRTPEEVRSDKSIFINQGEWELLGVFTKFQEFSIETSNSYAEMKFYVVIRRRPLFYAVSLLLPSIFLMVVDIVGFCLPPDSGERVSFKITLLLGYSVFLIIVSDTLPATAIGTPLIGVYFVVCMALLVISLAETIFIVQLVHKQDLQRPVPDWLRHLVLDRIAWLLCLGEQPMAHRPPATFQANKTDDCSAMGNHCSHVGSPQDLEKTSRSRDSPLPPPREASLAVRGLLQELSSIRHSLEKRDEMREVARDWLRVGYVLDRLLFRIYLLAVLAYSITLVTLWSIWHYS
T1 sequence (Q9JJ16 whole entry): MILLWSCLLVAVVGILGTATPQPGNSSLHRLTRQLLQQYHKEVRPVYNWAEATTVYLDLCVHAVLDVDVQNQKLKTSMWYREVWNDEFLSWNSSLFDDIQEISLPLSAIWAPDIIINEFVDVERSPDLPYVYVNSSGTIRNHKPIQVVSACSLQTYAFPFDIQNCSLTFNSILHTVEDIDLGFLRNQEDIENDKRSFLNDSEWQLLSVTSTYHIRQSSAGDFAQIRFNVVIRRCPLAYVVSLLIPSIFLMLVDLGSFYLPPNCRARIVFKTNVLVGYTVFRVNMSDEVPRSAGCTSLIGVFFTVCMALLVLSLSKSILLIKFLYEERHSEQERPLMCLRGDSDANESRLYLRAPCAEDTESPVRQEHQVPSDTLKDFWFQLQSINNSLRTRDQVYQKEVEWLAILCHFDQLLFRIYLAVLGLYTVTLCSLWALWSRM
Procedure, shortened: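 Rat cerebral cortex membranes, washed in 50 mM Tris pH 7.4, incubated 45 min at 25 °C in Tris-Krebs buffer pH 7.4 with 0.3–0.7 nM [3H]quipazine plus 0.1 μM paroxetine. Ten test concentrations from 1e-12 to 1e-4 M. Nonspecific binding defined with 1.0 μM racemic zacopride. Filtration, scintillation counting, IC50 by iterative fit, Ki by Cheng-Prusoff. Means of ≥3 determinations, or of two.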

Rattus norvegicus [2] = experiment: Potency to inhibit bradycardiac effect measured by Von Bezold-Jarisch assay in 8 anesthetized rats; format: functional; details: read-out: ID50 (the source's name)
Procedure, shortened: (§1)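 Male Sprague-Dawley rats, 250–380 g, under urethane (1.5 g/kg ip), with cannulated trachea and femoral veins; heart rate recorded by ECG. Lowest consistent bradycardic dose of 2-methyl-5-HT titrated iv, then given every 12 min. Increasing iv doses given 5 min before each challenge, with saline vehicle group.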

Rattus norvegicus [3] = experiment: Potency to inhibit bradycardiac effect measured by Von Bezold-Jarisch assay in 9 anesthetized rats; format: functional; details: Rattus norvegicus; read-out: ID50 (the source's name); procedure, shortened: as §1
Rattus norvegicus [4] = experiment: Potency to inhibit bradycardiac effect measured by Von Bezold-Jarisch assay in 5 anesthetized rats; format: functional; details: read-out: ID50 (the source's name); procedure, shortened: as §1
Canis familiaris [5] = experiment: Inhibition of emesis induced by peroral administration of cisplatin in 6 dogs at 0.1 mg/kg; format: functional, Canis lupus familiaris; details: route oral
Procedure, shortened: (§2)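 Single oral pretreatment in dogs (n = 6) by liquid gelatin capsule, 30 min before iv cisplatin at 3 mg/kg. Number of emetic episodes monitored continuously for 5 h after cisplatin. Significance versus control by Dunnett's t test.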

Canis familiaris [6] = experiment: Inhibition of emesis induced by peroral administration of cisplatin in 6 dogs at 0.3 mg/kg (p<0.01); format: functional, Canis lupus familiaris; details: route oral; procedure, shortened: as §2
Canis familiaris [7] = experiment: Inhibition of emesis induced by peroral administration of cisplatin in 6 dogs at 1.0 mg/kg (p<0.01); format: functional, Canis lupus familiaris; details: route oral; procedure, shortened: as §2
Canis familiaris [8] = experiment: Inhibition of emesis induced by intravenous administration of cisplatin in 6 dogs at 0.01 mg/kg; format: functional, Canis lupus familiaris
Procedure, shortened: (§3)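 Dogs, n = 6 per group, given one iv dose of test compound as an aqueous solution through a jugular vein cannula 30 min before iv cisplatin (3 mg/kg). Emetic episodes counted by continuous observation for 5 h after cisplatin. Results given as mean ± value versus control, with significance by Dunnett's t test.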

Canis familiaris [9] = experiment: Inhibition of emesis induced by intravenous administration of cisplatin in 6 dogs at 0.03 mg/kg; format: functional, Canis lupus familiaris; procedure, shortened: as §3
Canis familiaris [10] = experiment: Inhibition of emesis induced by intravenous administration of cisplatin in 6 dogs at 0.1 mg/kg (p<0.01); format: functional, Canis lupus familiaris; procedure, shortened: as §3
Canis familiaris [11] = experiment: Inhibition of emesis induced by intravenous administration of cisplatin in 6 dogs at 0.3 mg/kg (p<0.01); format: functional, Canis lupus familiaris; procedure, shortened: as §3
Canis familiaris [12] = experiment: Inhibition of emesis induced by intravenous administration of cisplatin in 6 dogs at 1 mg/kg (p<0.01); format: functional, Canis lupus familiaris; procedure, shortened: as §3
Canis familiaris [13] = experiment: Inhibition of emesis induced by peroral administration of cisplatin in 6 dogs at 0.01 mg/kg; format: functional, Canis lupus familiaris; details: route oral; procedure, shortened: as §2
Canis familiaris [14] = experiment: Inhibition of emesis induced by peroral administration of cisplatin in 6 dogs at 0.03 mg/kg; format: functional, Canis lupus familiaris; details: route oral; procedure, shortened: as §2
Mustela putorius furo [15] = experiment: Inhibition of emesis induced by peroral administration of cisplatin in 5 ferrets at 0.3 mg/kg (p<0.01); format: functional; details: route oral
Mustela putorius furo [16] = experiment: Inhibition of emesis induced by peroral administration of cisplatin in 5 ferrets at 0.03 mg/kg; format: functional; details: route oral
Mustela putorius furo [17] = experiment: Inhibition of emesis induced by peroral administration of cisplatin in 5 ferrets at 0.1 mg/kg (p<0.01); format: functional; details: route oral
Canis familiaris [18] = experiment: Inhibition of emesis induced by peroral administration of cisplatin in 6 dogs at 0.03 mg/kg (p<0.01); format: functional, Canis lupus familiaris; details: route oral
Canis familiaris [19] = experiment: Inhibition of emesis induced by peroral administration of cisplatin in 6 dogs at 0.1 mg/kg (p<0.01); format: functional, Canis lupus familiaris; details: route oral
Canis familiaris [20] = experiment: Inhibition of emesis induced by intravenous administration of cisplatin in 6 dogs at 0.001 mg/kg (p<0.05); format: functional, Canis lupus familiaris
Canis familiaris [21] = experiment: Inhibition of emesis induced by intravenous administration of cisplatin in 6 dogs at 0.003 mg/kg (p<0.01); format: functional, Canis lupus familiaris
Canis familiaris [22] = experiment: Inhibition of emesis induced by intravenous administration of cisplatin in 6 dogs at 0.03 mg/kg (p<0.01); format: functional, Canis lupus familiaris
Canis familiaris [23] = experiment: Inhibition of emesis induced by peroral administration of cisplatin in 6 dogs at 0.001 mg/kg; format: functional, Canis lupus familiaris; details: route oral
Canis familiaris [24] = experiment: Inhibition of emesis induced by peroral administration of cisplatin in 6 dogs at 0.003 mg/kg; format: functional, Canis lupus familiaris; details: route oral
Canis familiaris [25] = experiment: Inhibition of emesis induced by peroral administration of cisplatin in 6 dogs at 0.01 mg/kg (p<0.01); format: functional, Canis lupus familiaris; details: route oral
Mustela putorius furo [26] = experiment: Inhibition of emesis induced by peroral administration of cisplatin in 6 ferrets at 0.001 mg/kg; format: functional; details: route oral
Mustela putorius furo [27] = experiment: Inhibition of emesis induced by peroral administration of cisplatin in 6 ferrets at 0.003 mg/kg (p<0.05); format: functional; details: route oral
Mustela putorius furo [28] = experiment: Inhibition of emesis induced by peroral administration of cisplatin in 6 ferrets at 0.01 mg/kg (p<0.005); format: functional; details: route oral
Mustela putorius furo [29] = experiment: Inhibition of emesis induced by intravenous administration of cisplatin in 5 ferrets at 0.003 mg/kg; format: functional
Mustela putorius furo [30] = experiment: Inhibition of emesis induced by intravenous administration of cisplatin in 5 ferrets at 0.03 mg/kg (p<0.005); format: functional
Mustela putorius furo [31] = experiment: Inhibition of emesis induced by intravenous administration of cisplatin in 6 ferrets at 0.01 mg/kg (p<0.005); format: functional
Mustela putorius furo [32] = experiment: Inhibition of emesis induced by intravenous administration of cisplatin in 6 ferrets at 0.1 mg/kg (p<0.005); format: functional
Mustela putorius furo [33] = experiment: Inhibition of emesis induced by intravenous administration of cisplatin in 9 ferrets at 0.001 mg/kg; format: functional
Mustela putorius furo [34] = experiment: Inhibition of emesis induced by peroral administration of cisplatin in 5 ferrets at 0.03 mg/kg (p<0.005); format: functional; details: route oral
Mustela putorius furo [35] = experiment: Inhibition of emesis induced by peroral administration of cisplatin in 5 ferrets at 0.1 mg/kg (p<0.005); format: functional; details: route oral

## Cn1cc(C(=O)NC2CN3CCC2CC3)c2ccccc21 (stereo unspecified)
[1]
  Ki: 2 nM

## O=C(N[C@@H]1CN2CCC1CC2)c1cccc2c1CCCC2
[1]
  Ki: 200 nM

## Cc1cccc(C(=O)N[C@@H]2CN3CCC2CC3)c1C
[1]
  Ki: 158 nM

## CCCc1cn([C@@H]2CN3CCC2CC3)c(=O)c2ccccc12
[1]
  Ki: 5.01 nM

## CN1C2CCC1CC(n1cc3c4c(cccc4c1=O)CCC3)C2 (stereo unspecified)
[1]
  Ki: 0.794 nM
Rattus norvegicus [2]
  ED50: 0.65 µg/kg

## O=c1c2c3ccccc3n3c2c(cn1[C@@H]1CN2CCC1CC2)CCC3
Rattus norvegicus [3]
  ED50: 0.05 µg/kg

## O=c1c2c3ccccc3n3c2c(cn1[C@H]1CN2CCC1CC2)CCC3
Rattus norvegicus [4]
  ED50: > 2.41 µg/kg

## O=C1c2cccc3c2[C@@H](CCC3)CN1C1CN2CCC1CC2 (mixture of isomers)
[1]
  Ki: 0.316 nM

## COc1cc(N)c(Cl)cc1C(=O)N[C@H]1CN2CCC1CC2 [(R)ZACOPRIDE]
[1]
  Ki: 3.16 nM

## Cc1nccn1CC1CCc2c(c3ccccc3n2C)C1=O (stereo unspecified) [ONDANSETRON]
Canis familiaris [5]
  No. of emetic episodes: 10.5
Canis familiaris [6]
  No. of emetic episodes: 3.17
Canis familiaris [7]
  No. of emetic episodes: 2
Canis familiaris [8]
  No. of emetic episodes: 13.33
Canis familiaris [9]
  No. of emetic episodes: 8.33
Canis familiaris [10]
  No. of emetic episodes: 4.83
Canis familiaris [11]
  No. of emetic episodes: 1
Canis familiaris [12]
  No. of emetic episodes: 1.17
Canis familiaris [13]
  No. of emetic episodes: 12.67
Canis familiaris [14]
  No. of emetic episodes: 18.33
Mustela putorius furo [15]
  No. of emetic episodes: 4.2
Mustela putorius furo [16]
  No. of emetic episodes: 11.2
Mustela putorius furo [17]
  No. of emetic episodes: 2.2
Rattus norvegicus [3]
  ED50: 2.6 µg/kg

## Cl.O=C1c2cccc3c2[C@H](CCC3)CN1[C@@H]1CN2CCC1CC2 [PALONOSETRON HYDROCHLORIDE]
[1]
  Ki: 0.0398 nM
Canis familiaris [18]
  No. of emetic episodes: 2.67
Canis familiaris [19]
  No. of emetic episodes: 0
Canis familiaris [20]
  No. of emetic episodes: 7.17
Canis familiaris [21]
  No. of emetic episodes: 4.33
Canis familiaris [22]
  No. of emetic episodes: 1.33
Canis familiaris [23]
  No. of emetic episodes: 12.83
Canis familiaris [24]
  No. of emetic episodes: 16.17
Canis familiaris [25]
  No. of emetic episodes: 4
Mustela putorius furo [26]
  No. of emetic episodes: 15.17
Mustela putorius furo [27]
  No. of emetic episodes: 7.17
Mustela putorius furo [28]
  No. of emetic episodes: 2.17
Mustela putorius furo [29]
  No. of emetic episodes: 0.6
Mustela putorius furo [30]
  No. of emetic episodes: 0
Mustela putorius furo [31]
  No. of emetic episodes: 0
Mustela putorius furo [32]
  No. of emetic episodes: 0.17
Mustela putorius furo [33]
  No. of emetic episodes: 9.67
Mustela putorius furo [34]
  No. of emetic episodes: 1.8
Mustela putorius furo [35]
  No. of emetic episodes: 0.8
Rattus norvegicus [2]
  ED50: 0.02 µg/kg

## CN1[C@@H]2CC[C@H]1C[C@@H](OC(=O)c1c[nH]c3ccccc13)C2 [TROPISETRON]
[1]
  Ki: 2 nM
Rattus norvegicus [2]
  ED50: 0.4 µg/kg
